From ChEMBL document CHEMBL1250499, “Chiral 6-hydroxymethyl-1H,3H-pyrrolo[1,2-c]thiazoles: novel antitumor DNA monoalkylating agents” (Eur J Med Chem, 2010)

Experiments:
Type in all cases: functional, cell-based
[1] = tested on: A-375; assay: Cytotoxicity against human A375 cells after 24 hrs by MTT assay; settings: A-375, 24 h
In short: (§1)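 Cells grown in DMEM with 10% heat-inactivated FBS, 1% penicillin–streptomycin and 100 μM sodium pyruvate at 37 °C, 5% CO2. Seeded at 50 000 cells/mL, attached overnight, then exposed to successive DMSO dilutions of compound. Proliferation read by MTT colorimetric assay as % inhibition versus DMSO-only controls. IC50 from dose-response curves by exponential decay fit (r2 > 0.9). Duplicates, three independent sets.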

[2] = tested on: A-375; assay: Cytotoxicity against human A375 cells after 48 hrs by MTT assay; settings: A-375, 48 h; in short: as §1
[3] = tested on: A-375; assay: Cytotoxicity against human A375 cells after 72 hrs by MTT assay; settings: A-375, 72 h; in short: as §1
[4] = tested on: A-375; assay: Cytotoxicity against human A375 cells after 96 hrs by MTT assay; settings: A-375, 96 h; in short: as §1
[5] = tested on: WiDr; assay: Cytotoxicity against human WiDr cells after 24 hrs by MTT assay; in short: as §1
[6] = tested on: WiDr; assay: Cytotoxicity against human WiDr cells after 48 hrs by MTT assay; in short: as §1
[7] = tested on: WiDr; assay: Cytotoxicity against human WiDr cells after 72 hrs by MTT assay; in short: as §1
[8] = tested on: WiDr; assay: Cytotoxicity against human WiDr cells after 96 hrs by MTT assay; in short: as §1
[9] = tested on: MCF7; assay: Cytotoxicity against human MCF7 cells after 24 hrs by MTT assay; settings: MCF7, 24 h; in short: as §1
[10] = tested on: MCF7; assay: Cytotoxicity against human MCF7 cells after 48 hrs by MTT assay; settings: MCF7, 48 h; in short: as §1
[11] = tested on: MCF7; assay: Cytotoxicity against human MCF7 cells after 72 hrs by MTT assay; settings: MCF7, 72 h; in short: as §1
[12] = tested on: MCF7; assay: Cytotoxicity against human MCF7 cells after 96 hrs by MTT assay; settings: MCF7, 96 h; in short: as §1

Compound	IC50 [1] [µM]	IC50 [2] [µM]	IC50 [3] [µM]	IC50 [4] [µM]	IC50 [5] [µM]	IC50 [6] [µM]	IC50 [7] [µM]	IC50 [8] [µM]	IC50 [9] [µM]	IC50 [10] [µM]	IC50 [11] [µM]	IC50 [12] [µM]
COC(=O)c1cc2n(c1C)[C@@H](c1ccccc1)SC2	73.5	65.1	56.2	40	54.2	57.1	44.6	40.9	128	55.5	48.8	30.6
Cc1c(CO)cc2n1[C@@H](c1ccccc1)SC2	103	69.8	62.9	36.8	55.5	17.1	15.4	11	26.4	4.3	2.4	1.9
Cc1cc(CO)c2n1[C@@H](c1ccccc1)SC2	128	106	62.1	45.3	144	95.3	63.5	65.1	110	63.9	29.9	19.9
Cc1c(CO)c(CO)c2n1[C@@H](c1ccccc1)SC2	97.3	36.1	27.2	16.9	60	9.1	7.1	3.2	12.2	1.9	1	0.6
Cc1c(COC(=O)NCc2ccccc2)cc2n1[C@@H](c1ccccc1)SC2	37.4	32.4	42.1	27.6	30.9	8.7	8.7	14.8	8.8	4.4	2.2	1.9
